The list is not random: actives were taken first. Their share in the collection is about 2.1%.
CAL PDZ FP-1: inhibitors of human CAL PDZ peptide binding; inhibition, % at 24.9 µM; hit rate 0.92% among 300,000; AID 602252; purified CAL PDZ, TMR-peptide fluorescence polarization, 1 h;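 active = mean inhibition of at least 30% with at least half of replicates also reaching 30%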;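 also: 0% = DMSO neutral control and 100% = excess unlabeled competitor peptide PRC23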
SR-BI uptake up: activators of SR-BI mediated HDL lipid uptake; activation, % at 12.5 µM; CHO ldlA[mSR-BI] cells, DiI-HDL uptake fluorescence, 3 h; 100 = double the neutral-control signal; AID 504775; hit rate 0.096% among 320,000;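 active = mean replicate activation of at least 60% and every replicate at or above 60%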;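 also: 0% = median plate neutral-control signal and 100% = twice that signal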
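Test system: SR-BI-overexpressing, LDLR-lacking CHO cells; Medium: Ham's F12 with 0.5% BSA, HEPES 25 mM, pH 7.4; Schedule: 3 h, 37 °C; Technique: bottom-read fluorescence, 550/595 nm.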
SR-BI DiI inh: mouse SR-BI HDL lipid transfer inhibition; Q61009; ldlA[mSR-BI] CHO cells, DiI-HDL uptake fluorescence, 3 h; inhibition, % at 12.5 µM; hit rate 0.96% among 320,000;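 active = mean replicate inhibition of at least 70% and a set share of replicates each scoring 70 or more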;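 also: 0% = median of neutral control wells and 100% = median of positive control wells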
Target sequence (Q61009 whole entry, looked up): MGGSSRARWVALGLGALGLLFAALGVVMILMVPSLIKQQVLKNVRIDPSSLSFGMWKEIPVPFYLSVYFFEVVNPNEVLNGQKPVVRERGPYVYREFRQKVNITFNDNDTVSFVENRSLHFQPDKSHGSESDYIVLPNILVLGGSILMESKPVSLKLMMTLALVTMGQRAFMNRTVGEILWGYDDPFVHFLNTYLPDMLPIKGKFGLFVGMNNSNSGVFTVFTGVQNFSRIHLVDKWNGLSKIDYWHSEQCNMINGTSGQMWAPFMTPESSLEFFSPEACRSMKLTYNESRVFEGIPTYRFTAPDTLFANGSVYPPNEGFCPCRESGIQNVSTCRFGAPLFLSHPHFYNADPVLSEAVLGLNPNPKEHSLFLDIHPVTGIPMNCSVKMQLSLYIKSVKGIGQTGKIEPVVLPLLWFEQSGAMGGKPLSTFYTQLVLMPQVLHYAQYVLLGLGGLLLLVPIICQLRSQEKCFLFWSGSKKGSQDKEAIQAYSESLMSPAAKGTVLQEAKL
miR122 inh: blocks miR-122 activity in Huh7 sensor cells | hit rate 0.3% among 340,000 | AID 602342 | activation (reporter increase), % at 12.5 µM | Huh7 miR-122 Renilla luciferase sensor, 48 h; neutral wells = 0, positive control = 100;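 active = mean replicate activation score at least 90 and every replicate individually at or above 90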;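 also: higher luciferase means less miR-122 activity so hits act as miR-122 inhibitors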
CAL PDZ FP-2: blocks peptide binding to human CAL PDZ domain | hit rate 0.02% among 330,000 | Q9HD26 | inhibition, % at 20 µM | purified CAL PDZ, TMR-peptide fluorescence polarization, 1 h;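 active = highest replicate inhibition of at least 40%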;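 also: plate controls were DMSO neutral control wells for no effect and unlabeled competitor peptide control wells for full effect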
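Material: tagged CAL PDZ protein CerCALP, purified; buffer or medium: sodium phosphate/NaCl buffer pH 7.4 with TCEP, IgG, Thesit; also added: fluorescent TMR peptide probe; schedule: 1 h incubation at room temperature before polarization reading; technique: fluorescence polarization from S- and P-plane intensities, G-factor corrected; control set: unlabelled peptide and DMSO controls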
ARNT-TACC3 inh: ARNT/TACC3 interaction disruption | Q9Y6A5 | AlphaScreen His-ARNT PAS-B/GST-TACC3 binding, luminescence; TACC3 fragment carries E629A point mutation | inhibition, % at 9.99 µM | hit rate 0.66% among 390,000 | AID 623870;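 active = mean inhibition of replicates at least 50% and at least half of replicates each reaching 50%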;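 also: 0% = complete ARNT plus TACC3 wells and 100% = ARNT alone without TACC3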
* hit, by the source's call; nt = not tested or not shown; + = active, no number; [ ] = dose if it differs, or a comment.

SMILES	CAL PDZ FP-1	SR-BI uptake up	SR-BI DiI inh	miR122 inh	CAL PDZ FP-2	ARNT-TACC3 inh
CC1CCN(S(=O)(=O)c2ccc3c(c2)oc(=O)n3CC(=O)N2c3ccccc3CC2C)CC1 (stereo not drawn)	nt	-72.8	72.8*	6.4	0.0	-4.6
C[C@H]1CN([C@@H](C)CO)C(=O)c2cc(C3=CCCC3)cnc2O[C@H]1CN(C)S(=O)(=O)c1cn(C)cn1	nt	nt	nt	0.7[16.7 µM]	nt	-7.3
O=C(Cc1cccnc1)N[C@@H]1CC[C@@H](CCn2cc(-c3ccccc3F)nn2)O[C@@H]1CO	nt	nt	nt	nt	nt	-11.0
C[C@@H]1CN([C@@H](C)CO)C(=O)c2cccc(NC(=O)c3ccc(-c4nccs4)cc3)c2O[C@@H]1CN(C)Cc1ccc(C(=O)Nc2ccccc2N)cc1	nt	nt	nt	212.6*[16.7 µM]	nt	22.2
Cc1ccccc1N1CCN(C2=NC(=O)/C(=C/c3cn[nH]c3-c3ccccc3)S2)CC1	-1.8	-25.5	25.5	nt	-3.2	20.7*
COc1ccc(C2CC(=O)c3c(C)nc(N4CCN(c5ccccc5)CC4)nc3C2)cc1 (stereo not drawn)	37.8*	-17.6	17.6	1.1	-0.8	-12.1
COC1=C(Nc2ccc(OC)cc2)C(=O)c2ccccc2C1=O	-1.7	-9.5	9.5	nt	1.4	52.6*
COC(=O)c1cc(NC(=O)c2cc(-c3ccc(C(F)(F)F)cc3)oc2C(F)(F)F)ccc1N1CCOCC1	nt	-80.9	80.9*	nt	-0.4	0.5
Cc1ccccc1NC(=O)CCc1c(C)nn(-c2ccc(N3CCCCC3)nn2)c1C	0.1	-81.8	81.8*	-6.6	-1.7	nt
C[C@H]1CN([C@@H](C)CO)C(=O)c2ccccc2-c2ccccc2CO[C@H]1CN(C)C(=O)c1ccncc1	nt	nt	nt	nt	nt	2.6
Cn1c(Oc2ccccc2NCc2cccc(Br)c2)cc(=O)n(C)c1=O	79.1*	-21.4	21.4	-10.5	-0.7	2.7
Cc1cccc(NC(=O)CCc2c(C)nn(-c3ccc(N4CCOCC4)nn3)c2C)c1	-3.4	-61.2	61.2	-4.1	0.0	5.3
Cc1cccc(-c2ncc(CN3CCCC(CO)(Cc4cccc(Cl)c4)C3)cn2)c1 (stereo not drawn)	57.2*	nt	nt	5.7	16.4	0.1
CC1(C)OC2OC(C(=O)N/N=C/c3cc(Br)ccc3O)C3OC(C)(C)OC3C2O1 (stereo not drawn)	-4.9	nt	nt	2.7	-1.9	60.0*
O=C(CSC(=S)N1CCOCC1)c1cc2ccccc2oc1=O	-7.0	28.5	-28.5	17.2	-0.5	47.9*
COc1ccc(NC(=O)N(C)C[C@H]2Oc3ccc(NS(C)(=O)=O)cc3CC(=O)N([C@H](C)CO)C[C@H]2C)cc1	nt	nt	nt	9.5[16.7 µM]	nt	-11.5
O=C(N/N=C/c1c(O)n(-c2ccc(Cl)cn2)c(=O)c2ccccc12)c1ccncc1	-0.6	-38.5	38.5	nt	-1.7	41.6*
CCOc1ccccc1C(=O)NCC(=O)OCc1csc(CC(=O)Nc2ccc(C)cc2)n1	64.9*	-63.6	63.6	nt	-0.1	-1.6
C[C@H](CO)N1C[C@H](C)[C@@H](CN(C)C(=O)Nc2ccc3c(c2)OCO3)OCCCC[C@H](C)Oc2ccc(NC(=O)c3ccncc3)cc2C1=O	nt	nt	nt	5.6[16.7 µM]	nt	5.6
CC(OC(=O)c1ccc(Cl)c([N+](=O)[O-])c1)C(=O)N1CCN(Cc2ccccc2)CC1 (stereo not drawn)	146.9*	-56.4	56.4	-3.6	-0.3	7.3
NS(=O)(=O)c1ccc(CNC(=O)c2cc(-c3ccccc3)nc3ccccc23)cc1	-1.1	nt	nt	nt	-3.6	1.4
COCC(=O)N/N=C\c1ccccc1OC/C=C/c1ccccc1	-7.2	-10.9	10.9	3.9	-3.2	6.3
COc1ccc(-c2cc(C(=O)Nc3c(C)n(C)n(-c4ccccc4)c3=O)c3ccccc3n2)cc1OC	-3.3	-91.9	91.9*	-2.6	-2.5	-8.5
Cc1ccc(C(=O)N/C(=C\c2ccco2)C(=O)NCCCn2ccnc2)cc1C	-3.6	10.3	-10.3	-2.5	-0.2	77.0*
C=CC[C@]1(C(=O)OC)N=C(c2ccc(OCCCO)cc2)O[C@H]1c1ccccc1	nt	nt	nt	nt	nt	-20.0
CC(O)CN(CC(C)O)c1ccc2c(c1)Cc1cc([N+](=O)[O-])ccc1-2 (stereo not drawn)	0.4	-89.5	89.5*	-15.2	-0.9	9.6
CN(CC1CCCO1)S(=O)(=O)c1ccc(C(=O)N2CCN(c3ccccc3)CC2)cc1 (stereo not drawn)	+	21.0	-21.0	nt	-0.4	-2.8
CC(C)COC(=O)N(C)C[C@H]1OCc2ccccc2-c2c(n(C)c3ccccc23)C(=O)N([C@@H](C)CO)C[C@@H]1C	nt	nt	nt	nt	nt	4.5

Screening data as filed in PubChem BioAssay.
